This note sets out measurements from ChEMBL document CHEMBL4373711, “Development of 3,5-Dinitrophenyl-Containing 1,2,4-Triazoles and Their Trifluoromethyl Analogues as Highly Efficient Antitubercular Agents Inhibiting Decaprenylphosphoryl-β-d-ribofuranose 2'-Oxidase” (J Med Chem, 2019).

Where only a bound is given, the exact number is not on record here.

The nature of data set [1]: Genotoxicity in Salmonella typhimurium TA98 at 30 uM in presence of rat liver S9 fraction by Ames test. The data set is classed as toxicity, subcellular. The settings on record: salmonella enterica subsp. enterica serovar typhimurium, s9, 30 µM. In outline:
(§1)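 Microplate fluctuation Ames reverse-mutation test following kit instructions; TA98 detects frameshift and TA100 base-exchange mutations. Compound at 30 µM final with Aroclor-1254-induced rat liver S9 plus cofactors.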
In general terms: The Ames test uses bacterial strains that need an amino acid and regain growth without it when mutated back.

Data set [2] can be described thus: Genotoxicity in Salmonella typhimurium TA100 at 30 uM in presence of rat liver S9 fraction by Ames test. It counts as toxicity, subcellular. The settings on record: salmonella enterica subsp. enterica serovar typhimurium, s9, 30 µM. In outline:
as §1

The nature of data set [3]: Selectivity index, ratio of IC50 for human HepG2 cells to MIC>99 for antimycobacterial activity against Mycobacterium kansasii CNCTC My 235/80 after 14 days. The settings on record: read-out: Selectivity Index. It counts as toxicity.
Data set [4] can be described thus: Selectivity index, ratio of IC50 for human A431 cells to MIC>99 for antimycobacterial activity against Mycobacterium tuberculosis H37Rv CNCTC My 331/88 after 14 days. The settings on record: read-out: Selectivity Index. The data set is classed as toxicity.
Data set [5] in a line: Selectivity index, ratio of IC50 for human A431 cells to MIC>99 for antimycobacterial activity against Mycobacterium kansasii CNCTC My 235/80 after 7 days. The data set is classed as toxicity. The settings on record: read-out: Selectivity Index.
Data set [6] is described as follows: Selectivity index, ratio of IC50 for human HepG2 cells to MIC>99 for antimycobacterial activity against XDR Mycobacterium tuberculosis Praha 131 after 14 days. It counts as toxicity. The settings on record: read-out: Selectivity Index. In outline: (§2)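 SI from HepG2 IC50 and M. tuberculosis MIC. HepG2 cells: DMEM + 10% FBS + 1 mM pyruvate, 10,000/well, 48 h treatment, 0.1% DMSO and 10% SDS controls, MTS absorbance at 490 nm.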

The nature of data set [7]: Selectivity index, ratio of IC50 for human A431 cells to MIC>99 for antimycobacterial activity against Mycobacterium kansasii 6509/96 after 21 days. The settings on record: read-out: Selectivity Index. It counts as toxicity.
The nature of data set [8]: Selectivity index, ratio of IC50 for human HepG2 cells to MIC>99 for antimycobacterial activity against Mycobacterium kansasii CNCTC My 235/80 after 7 days. It counts as toxicity. The settings on record: read-out: Selectivity Index.
The nature of data set [9]: Selectivity index, ratio of IC50 for human A431 cells to MIC>99 for antimycobacterial activity against Mycobacterium avium CNCTC My 330/88 after 14 days. The data set is classed as toxicity. The settings on record: read-out: Selectivity Index.
Data set [10] in a line: Selectivity index, ratio of IC50 for human HepG2 cells to MIC>99 for antimycobacterial activity against Mycobacterium avium CNCTC My 330/88 after 14 days. The settings on record: read-out: Selectivity Index. It counts as toxicity.
A short description of data set [11]: Selectivity index, ratio of IC50 for human HepG2 cells to MIC>99 for antimycobacterial activity against Mycobacterium tuberculosis H37Rv CNCTC My 331/88 after 21 days. The data set is classed as toxicity. The settings on record: read-out: Selectivity Index. The method, boiled down: as §2
The nature of data set [12]: Selectivity index, ratio of IC50 for human A431 cells to MIC>99 for antimycobacterial activity against Mycobacterium kansasii CNCTC My 235/80 after 14 days. The data set is classed as toxicity. The settings on record: read-out: Selectivity Index.
A short description of data set [13]: Selectivity index, ratio of IC50 for human A431 cells to MIC>99 for antimycobacterial activity against Mycobacterium kansasii CNCTC My 235/80 after 21 days. The data set is classed as toxicity. The settings on record: read-out: Selectivity Index.
The nature of data set [14]: Selectivity index, ratio of IC50 for human A431 cells to MIC>99 for antimycobacterial activity against XDR Mycobacterium tuberculosis Praha 131 after 14 days. The settings on record: read-out: Selectivity Index. The data set is classed as toxicity.
The nature of data set [15]: Selectivity index, ratio of IC50 for human A431 cells to MIC>99 for antimycobacterial activity against Mycobacterium kansasii 6509/96 after 7 days. The data set is classed as toxicity. The settings on record: read-out: Selectivity Index.
Data set [16] can be described thus: Selectivity index, ratio of IC50 for human A431 cells to MIC>99 for antimycobacterial activity against Mycobacterium tuberculosis H37Rv CNCTC My 331/88 after 21 days. It counts as toxicity. The settings on record: read-out: Selectivity Index.
Data set [17] is described as follows: Selectivity index, ratio of IC50 for human A431 cells to MIC>99 for antimycobacterial activity against Mycobacterium avium CNCTC My 330/88 after 21 days. The data set is classed as toxicity. The settings on record: read-out: Selectivity Index.
Data set [18] can be described thus: Selectivity index, ratio of IC50 for human HepG2 cells to MIC>99 for antimycobacterial activity against XDR Mycobacterium tuberculosis Praha 131 after 21 days. It counts as toxicity. The settings on record: read-out: Selectivity Index. In outline:
as §2

The nature of data set [19]: Selectivity index, ratio of IC50 for human HepG2 cells to MIC>99 for antimycobacterial activity against Mycobacterium kansasii 6509/96 after 14 days. The data set is classed as toxicity. The settings on record: read-out: Selectivity Index.
Data set [20] can be described thus: Selectivity index, ratio of IC50 for human HepG2 cells to MIC>99 for antimycobacterial activity against Mycobacterium tuberculosis H37Rv CNCTC My 331/88 after 14 days. It counts as toxicity. The settings on record: read-out: Selectivity Index. In outline: as §2

In the case of `O=[N+]([O-])c1cc(-c2nnc(SCc3ccccc3)n2Cc2ccccc2)cc([N+](=O)[O-])c1`, the Activity entry in data set [1] and in [2] was “Non-Toxic” in each case.

As for `O=[N+]([O-])c1cc(-c2nnc(SCc3ccccc3)n2Cc2ccccc2)cc(C(F)(F)F)c1`, the selectivity ratio at 336 h in data set [3], in data set [4], in data set [6], in data set [9], in [10] and in data set [12] was more than 100 in each case. Moreover, the selectivity ratio at 336 h in data set [14], in [19] and in data set [20] was more than 100 in each case. The selectivity ratio at 168 h in data set [5], in [8] and in [15] was more than 100 in each case. Besides, the selectivity ratio at 504 h in data set [7], in [11], in [13], in data set [16], in [17] and in data set [18] was more than 100 throughout.
